Values belong to the molecule of their own block, whether it stands above or below them.
Key:
[1] = target: T1, IKBKB (IKKβ) (Homo sapiens, UniProt O14920); test: Z'-LYTE in vitro kinase assay, IKKβ; type: biochemical; conditions: preliminary screen, small panel of kinases
T1 sequence (O14920 1-756): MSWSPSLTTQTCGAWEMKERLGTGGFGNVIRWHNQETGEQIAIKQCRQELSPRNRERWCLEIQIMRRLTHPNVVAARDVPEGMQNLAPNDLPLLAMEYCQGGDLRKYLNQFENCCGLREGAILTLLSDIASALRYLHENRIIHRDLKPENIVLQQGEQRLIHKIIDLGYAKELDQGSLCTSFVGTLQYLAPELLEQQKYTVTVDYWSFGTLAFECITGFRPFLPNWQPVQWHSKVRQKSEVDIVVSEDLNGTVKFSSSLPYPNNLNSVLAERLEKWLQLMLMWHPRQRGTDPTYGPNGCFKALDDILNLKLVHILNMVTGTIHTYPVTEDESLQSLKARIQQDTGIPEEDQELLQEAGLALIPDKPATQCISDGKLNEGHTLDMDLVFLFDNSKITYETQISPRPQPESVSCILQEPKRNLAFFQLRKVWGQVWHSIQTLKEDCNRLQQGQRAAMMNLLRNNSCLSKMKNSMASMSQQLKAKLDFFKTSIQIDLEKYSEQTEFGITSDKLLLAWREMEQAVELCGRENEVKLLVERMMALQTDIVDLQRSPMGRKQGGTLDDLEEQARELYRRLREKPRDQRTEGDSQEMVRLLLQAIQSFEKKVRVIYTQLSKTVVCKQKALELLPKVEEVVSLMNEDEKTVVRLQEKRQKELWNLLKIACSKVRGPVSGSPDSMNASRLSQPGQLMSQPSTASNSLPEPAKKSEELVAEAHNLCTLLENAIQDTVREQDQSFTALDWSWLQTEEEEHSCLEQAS

[2] = target: MEK1 (Homo sapiens, UniProt Q02750); test: Z'-LYTE MAP2K1; type: biochemical; conditions: preliminary screen, small panel of kinases
Chain of MEK1 (Q02750 whole entry): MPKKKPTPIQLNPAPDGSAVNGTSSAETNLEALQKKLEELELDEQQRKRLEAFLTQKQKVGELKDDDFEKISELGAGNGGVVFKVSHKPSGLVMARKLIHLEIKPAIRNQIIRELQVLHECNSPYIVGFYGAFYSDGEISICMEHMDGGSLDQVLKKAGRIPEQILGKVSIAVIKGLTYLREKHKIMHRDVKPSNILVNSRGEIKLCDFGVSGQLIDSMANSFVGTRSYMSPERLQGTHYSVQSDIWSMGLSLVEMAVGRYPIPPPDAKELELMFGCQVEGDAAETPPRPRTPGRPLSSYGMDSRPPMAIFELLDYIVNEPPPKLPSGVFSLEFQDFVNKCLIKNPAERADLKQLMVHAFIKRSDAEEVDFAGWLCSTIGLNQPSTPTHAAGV

[3] = target: RAF1 (Homo sapiens, UniProt P04049, Y340D/Y341D); test: Z'-LYTE RAF1; type: biochemical; conditions: preliminary screen, small panel of kinases
Chain of RAF1 (P04049 306-648 Y340D/Y341D limits assumed): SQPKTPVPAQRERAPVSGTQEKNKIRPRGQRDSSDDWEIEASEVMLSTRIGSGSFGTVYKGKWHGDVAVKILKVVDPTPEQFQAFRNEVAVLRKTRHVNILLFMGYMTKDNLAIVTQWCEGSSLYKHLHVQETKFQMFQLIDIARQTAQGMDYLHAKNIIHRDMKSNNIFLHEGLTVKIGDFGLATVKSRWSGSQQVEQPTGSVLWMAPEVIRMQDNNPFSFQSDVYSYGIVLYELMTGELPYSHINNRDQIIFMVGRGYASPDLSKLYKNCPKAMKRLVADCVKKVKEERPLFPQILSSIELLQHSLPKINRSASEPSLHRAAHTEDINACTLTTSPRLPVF

[4] = cited from earlier work
[5] = target: PRKCβ1 (Homo sapiens, UniProt P05771); test: Kinase profile screen at 5 μM, PRKCβ1; type: biochemical; conditions: read-out: inhibition of PRKCβ1
In short: (§1)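 Most kinases used the Z'Lyte read-out: a FRET-labelled peptide, protease development, and coumarin/fluorescein emission ratio. Some used Adapta (ADP TR-FRET) or a kinase cascade. Protease- and fluorescence-interference control wells were included. Values above 100% or below 0% were taken as maximal or no inhibition.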

[6] = target: T2, ACVR1B (Homo sapiens, UniProt P36896); test: Kinase profile screen at 5 μM, ACVR1B; type: biochemical; conditions: read-out: inhibition of ACVR1B
T2 sequence (P36896 24-505): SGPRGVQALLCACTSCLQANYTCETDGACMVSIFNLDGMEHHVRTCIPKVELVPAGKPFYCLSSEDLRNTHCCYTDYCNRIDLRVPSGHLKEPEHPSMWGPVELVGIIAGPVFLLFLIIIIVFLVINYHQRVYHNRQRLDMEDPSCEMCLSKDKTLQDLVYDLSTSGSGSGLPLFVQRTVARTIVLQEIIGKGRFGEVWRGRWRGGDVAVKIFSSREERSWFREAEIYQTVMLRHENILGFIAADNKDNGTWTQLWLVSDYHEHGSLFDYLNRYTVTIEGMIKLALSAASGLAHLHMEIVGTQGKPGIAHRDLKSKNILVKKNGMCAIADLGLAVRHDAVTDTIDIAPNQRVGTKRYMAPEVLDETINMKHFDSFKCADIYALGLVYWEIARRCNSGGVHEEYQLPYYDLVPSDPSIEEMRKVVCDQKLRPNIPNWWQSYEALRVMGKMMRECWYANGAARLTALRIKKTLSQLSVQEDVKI
In short: as §1

[7] = tested on: panel of 50 kinases; test: Kinase profile screen, 50-kinase panel; type: biochemical; conditions: 5 μM, of fifty kinases tested
In short: as §1

[8] = target: AKT1 (PKB alpha) (Homo sapiens, UniProt P31749); test: Z'-LYTE in vitro kinase assay, AKT1; type: biochemical; conditions: preliminary screen, small panel of kinases
[9] = target: T3, CHEK1 (Homo sapiens, UniProt O14757); test: Kinase profile screen at 5 μM, CHEK1; type: biochemical; conditions: read-out: inhibition of CHEK1
T3 sequence (O14757 1-476): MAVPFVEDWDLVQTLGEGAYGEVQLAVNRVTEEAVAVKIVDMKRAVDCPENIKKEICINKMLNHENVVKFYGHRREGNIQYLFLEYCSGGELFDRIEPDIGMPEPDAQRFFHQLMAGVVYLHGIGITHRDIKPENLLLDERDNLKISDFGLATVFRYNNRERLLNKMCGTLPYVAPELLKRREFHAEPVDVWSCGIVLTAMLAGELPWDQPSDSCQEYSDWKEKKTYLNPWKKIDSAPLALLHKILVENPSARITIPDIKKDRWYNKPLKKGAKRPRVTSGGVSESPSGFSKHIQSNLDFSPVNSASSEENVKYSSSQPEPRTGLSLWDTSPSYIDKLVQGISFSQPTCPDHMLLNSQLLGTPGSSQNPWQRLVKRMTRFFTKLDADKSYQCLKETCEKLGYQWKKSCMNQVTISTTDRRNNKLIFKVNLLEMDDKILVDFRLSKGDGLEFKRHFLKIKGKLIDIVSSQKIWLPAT
In short: as §1

[10] = target: KDR (VEGFR2) (Homo sapiens, UniProt P35968); test: Z'-LYTE in vitro kinase assay, KDR; type: biochemical; conditions: read-out: inhibition of KDR
Chain of KDR (VEGFR2) (P35968 20-1356): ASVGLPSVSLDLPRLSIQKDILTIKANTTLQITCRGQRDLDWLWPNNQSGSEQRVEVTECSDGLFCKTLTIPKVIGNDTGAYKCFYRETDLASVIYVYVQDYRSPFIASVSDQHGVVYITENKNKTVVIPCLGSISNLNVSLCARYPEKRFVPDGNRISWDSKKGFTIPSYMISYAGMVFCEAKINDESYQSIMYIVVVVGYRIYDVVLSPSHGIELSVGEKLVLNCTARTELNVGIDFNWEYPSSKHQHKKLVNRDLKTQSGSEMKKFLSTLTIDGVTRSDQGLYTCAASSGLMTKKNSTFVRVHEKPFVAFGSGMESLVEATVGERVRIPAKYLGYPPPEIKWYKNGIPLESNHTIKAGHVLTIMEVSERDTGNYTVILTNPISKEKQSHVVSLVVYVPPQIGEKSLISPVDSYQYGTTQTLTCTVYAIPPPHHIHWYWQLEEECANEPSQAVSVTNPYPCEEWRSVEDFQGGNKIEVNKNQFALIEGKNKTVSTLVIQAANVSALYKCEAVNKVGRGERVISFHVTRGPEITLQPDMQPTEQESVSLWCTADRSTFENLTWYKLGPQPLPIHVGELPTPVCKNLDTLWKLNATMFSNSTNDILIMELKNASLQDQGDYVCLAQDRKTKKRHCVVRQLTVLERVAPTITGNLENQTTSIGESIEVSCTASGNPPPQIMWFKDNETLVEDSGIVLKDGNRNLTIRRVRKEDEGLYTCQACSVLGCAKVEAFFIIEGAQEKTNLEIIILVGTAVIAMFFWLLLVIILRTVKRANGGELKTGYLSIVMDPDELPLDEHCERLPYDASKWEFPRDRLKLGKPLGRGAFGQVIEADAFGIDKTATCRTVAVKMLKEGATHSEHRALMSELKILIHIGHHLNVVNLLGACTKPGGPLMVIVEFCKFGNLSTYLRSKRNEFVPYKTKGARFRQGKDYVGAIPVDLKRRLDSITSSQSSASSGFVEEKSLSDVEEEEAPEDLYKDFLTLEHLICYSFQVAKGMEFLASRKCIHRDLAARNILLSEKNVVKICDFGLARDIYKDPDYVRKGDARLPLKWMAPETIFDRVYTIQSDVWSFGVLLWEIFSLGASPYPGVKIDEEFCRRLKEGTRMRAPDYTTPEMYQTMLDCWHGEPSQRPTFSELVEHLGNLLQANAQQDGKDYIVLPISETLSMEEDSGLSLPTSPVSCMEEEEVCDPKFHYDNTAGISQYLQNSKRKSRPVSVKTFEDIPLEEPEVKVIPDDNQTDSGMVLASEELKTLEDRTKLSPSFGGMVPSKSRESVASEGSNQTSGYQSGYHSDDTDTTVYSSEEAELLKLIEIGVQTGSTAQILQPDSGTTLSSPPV

[11] = target: receptor tyrosine kinase IGFR (Homo sapiens, UniProt P08069); test: Preliminary kinase screen, IGFR; type: biochemical; conditions: small panel of kinases
Chain of receptor tyrosine kinase IGFR (P08069 31-1367): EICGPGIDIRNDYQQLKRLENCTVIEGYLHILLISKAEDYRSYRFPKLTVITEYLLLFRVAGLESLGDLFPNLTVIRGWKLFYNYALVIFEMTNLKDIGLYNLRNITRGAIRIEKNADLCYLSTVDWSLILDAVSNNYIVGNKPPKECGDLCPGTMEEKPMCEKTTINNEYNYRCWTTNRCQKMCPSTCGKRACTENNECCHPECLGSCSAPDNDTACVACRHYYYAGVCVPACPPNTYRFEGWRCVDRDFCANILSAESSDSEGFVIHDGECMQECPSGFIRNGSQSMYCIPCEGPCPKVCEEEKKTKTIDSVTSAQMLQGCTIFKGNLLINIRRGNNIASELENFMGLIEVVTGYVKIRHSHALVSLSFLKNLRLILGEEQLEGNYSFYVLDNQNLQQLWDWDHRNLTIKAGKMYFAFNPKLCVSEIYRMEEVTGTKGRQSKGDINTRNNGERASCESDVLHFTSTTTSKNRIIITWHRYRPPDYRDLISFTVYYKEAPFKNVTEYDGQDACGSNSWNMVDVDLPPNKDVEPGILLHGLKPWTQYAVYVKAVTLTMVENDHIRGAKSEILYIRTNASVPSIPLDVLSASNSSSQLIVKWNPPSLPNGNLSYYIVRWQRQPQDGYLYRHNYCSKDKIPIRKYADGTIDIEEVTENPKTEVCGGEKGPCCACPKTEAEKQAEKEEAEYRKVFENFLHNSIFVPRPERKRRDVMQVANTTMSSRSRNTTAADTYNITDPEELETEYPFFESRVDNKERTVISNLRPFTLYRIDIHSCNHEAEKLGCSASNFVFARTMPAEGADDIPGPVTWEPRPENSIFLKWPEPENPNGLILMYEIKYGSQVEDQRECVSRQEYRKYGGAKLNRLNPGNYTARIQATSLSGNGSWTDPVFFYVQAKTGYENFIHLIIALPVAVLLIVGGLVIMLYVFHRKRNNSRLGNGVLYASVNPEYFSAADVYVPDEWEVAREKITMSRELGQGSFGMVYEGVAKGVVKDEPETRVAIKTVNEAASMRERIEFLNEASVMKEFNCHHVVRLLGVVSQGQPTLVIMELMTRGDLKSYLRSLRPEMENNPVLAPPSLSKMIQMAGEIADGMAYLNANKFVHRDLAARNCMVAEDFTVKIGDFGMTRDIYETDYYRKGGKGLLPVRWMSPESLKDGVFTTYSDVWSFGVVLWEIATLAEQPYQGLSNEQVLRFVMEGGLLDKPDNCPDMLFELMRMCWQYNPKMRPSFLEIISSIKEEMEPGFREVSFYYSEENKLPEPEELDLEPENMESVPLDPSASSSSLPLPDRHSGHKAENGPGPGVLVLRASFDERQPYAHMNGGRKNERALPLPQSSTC

[12] = target: CDK7 (Homo sapiens, UniProt P50613); test: Kinase profile screen at 5 μM, CDK7; type: biochemical; conditions: read-out: inhibition of CDK7
In short: as §1

[13] = target: CDK2 (Homo sapiens, UniProt P24941); test: Kinase profile screen at 5 μM, CDK2; type: biochemical; conditions: read-out: inhibition of CDK2
In short: as §1

[14] = target: T4, AKT2 (Homo sapiens, UniProt P31751); test: ADP Quest enzyme kinetics, Michaelis-Menten global analysis; type: biochemical; conditions: varying ATP and inhibitor concentrations
T4 sequence (P31751 whole entry): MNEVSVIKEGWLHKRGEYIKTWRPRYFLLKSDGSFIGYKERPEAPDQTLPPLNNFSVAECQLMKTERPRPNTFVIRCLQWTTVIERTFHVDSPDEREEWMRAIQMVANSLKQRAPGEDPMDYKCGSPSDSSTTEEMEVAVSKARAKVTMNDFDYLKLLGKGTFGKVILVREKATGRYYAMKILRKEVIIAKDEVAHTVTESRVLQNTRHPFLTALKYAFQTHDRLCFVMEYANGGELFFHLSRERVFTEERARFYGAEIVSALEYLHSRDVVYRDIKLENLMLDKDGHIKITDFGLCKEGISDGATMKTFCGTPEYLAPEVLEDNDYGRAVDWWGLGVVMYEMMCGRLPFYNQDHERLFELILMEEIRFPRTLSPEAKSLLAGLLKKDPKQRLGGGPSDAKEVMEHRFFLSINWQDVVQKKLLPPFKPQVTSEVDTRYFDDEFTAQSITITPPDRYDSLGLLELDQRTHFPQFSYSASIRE
In short: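 Purified recombinant human AKT2 with Crosstide peptide substrate; reactions run 10-90 min using fresh samples at varying ATP and inhibitor concentrations. ADP Quest enzyme-coupled fluorescence gave total ADP, and rates came from ADP formed over time. Rates were fitted by global non-linear regression to Michaelis-Menten competitive (shared Ki and Vmax) and mixed (shared Ki, α) models, with Ki and Vmax >0.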

[15] = target: T5, IRAK4 (Homo sapiens, UniProt Q9NWZ3); test: Kinase profile screen at 5 μM, IRAK4; type: biochemical; conditions: read-out: inhibition of IRAK4
T5 sequence (Q9NWZ3 1-460): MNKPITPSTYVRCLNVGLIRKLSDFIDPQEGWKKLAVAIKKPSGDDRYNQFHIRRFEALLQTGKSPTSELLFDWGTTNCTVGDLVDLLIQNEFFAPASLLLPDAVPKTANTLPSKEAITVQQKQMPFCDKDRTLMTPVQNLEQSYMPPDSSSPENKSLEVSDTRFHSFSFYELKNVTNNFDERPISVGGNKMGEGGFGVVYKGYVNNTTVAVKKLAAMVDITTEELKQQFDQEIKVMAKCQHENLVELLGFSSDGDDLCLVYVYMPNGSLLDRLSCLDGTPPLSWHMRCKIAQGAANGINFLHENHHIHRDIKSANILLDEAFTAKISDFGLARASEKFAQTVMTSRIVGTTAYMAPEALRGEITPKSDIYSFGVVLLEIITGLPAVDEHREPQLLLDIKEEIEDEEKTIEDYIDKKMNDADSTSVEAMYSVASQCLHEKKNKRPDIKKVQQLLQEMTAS
In short: as §1

[16] = target: T6, NEK1 (Homo sapiens, UniProt Q96PY6); test: Z'-LYTE in vitro kinase assay, NEK1; type: biochemical; conditions: read-out: inhibition of NEK1
T6 sequence (Q96PY6 1-1258): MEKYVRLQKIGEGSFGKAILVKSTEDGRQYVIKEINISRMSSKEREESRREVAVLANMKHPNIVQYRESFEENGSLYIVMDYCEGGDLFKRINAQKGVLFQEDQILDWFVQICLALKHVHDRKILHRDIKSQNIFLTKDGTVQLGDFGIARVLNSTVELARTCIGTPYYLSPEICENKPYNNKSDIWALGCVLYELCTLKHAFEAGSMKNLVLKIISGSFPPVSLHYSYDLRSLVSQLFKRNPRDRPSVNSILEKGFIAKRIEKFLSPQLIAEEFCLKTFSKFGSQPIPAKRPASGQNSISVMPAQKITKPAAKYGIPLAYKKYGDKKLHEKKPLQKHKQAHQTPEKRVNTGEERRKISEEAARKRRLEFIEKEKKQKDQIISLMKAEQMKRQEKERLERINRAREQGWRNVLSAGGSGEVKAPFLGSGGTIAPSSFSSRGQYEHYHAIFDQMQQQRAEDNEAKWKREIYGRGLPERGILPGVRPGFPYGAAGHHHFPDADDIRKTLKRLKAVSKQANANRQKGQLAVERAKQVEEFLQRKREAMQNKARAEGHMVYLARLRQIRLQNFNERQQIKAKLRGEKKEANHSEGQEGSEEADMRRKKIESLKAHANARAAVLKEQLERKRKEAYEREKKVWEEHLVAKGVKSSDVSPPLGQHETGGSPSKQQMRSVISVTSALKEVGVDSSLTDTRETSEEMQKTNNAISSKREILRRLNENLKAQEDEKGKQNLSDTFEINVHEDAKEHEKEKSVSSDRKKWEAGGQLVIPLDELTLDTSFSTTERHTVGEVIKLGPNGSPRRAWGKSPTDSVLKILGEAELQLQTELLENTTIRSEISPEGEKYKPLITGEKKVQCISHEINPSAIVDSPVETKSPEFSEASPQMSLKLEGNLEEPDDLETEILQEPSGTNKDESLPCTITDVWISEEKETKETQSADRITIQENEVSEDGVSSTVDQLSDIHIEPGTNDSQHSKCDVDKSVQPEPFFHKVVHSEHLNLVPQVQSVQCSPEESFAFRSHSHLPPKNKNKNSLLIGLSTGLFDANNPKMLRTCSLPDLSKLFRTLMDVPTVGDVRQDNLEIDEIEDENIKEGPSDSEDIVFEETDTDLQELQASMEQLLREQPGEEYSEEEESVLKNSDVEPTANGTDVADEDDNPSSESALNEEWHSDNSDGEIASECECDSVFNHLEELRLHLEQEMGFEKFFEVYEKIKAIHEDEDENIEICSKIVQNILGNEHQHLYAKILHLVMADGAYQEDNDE

[17] = target: cytoplasmic tyrosine kinase Src (Homo sapiens, UniProt P12931); test: Preliminary kinase screen, Src; type: biochemical; conditions: small panel of kinases
Chain of cytoplasmic tyrosine kinase Src (P12931 whole entry): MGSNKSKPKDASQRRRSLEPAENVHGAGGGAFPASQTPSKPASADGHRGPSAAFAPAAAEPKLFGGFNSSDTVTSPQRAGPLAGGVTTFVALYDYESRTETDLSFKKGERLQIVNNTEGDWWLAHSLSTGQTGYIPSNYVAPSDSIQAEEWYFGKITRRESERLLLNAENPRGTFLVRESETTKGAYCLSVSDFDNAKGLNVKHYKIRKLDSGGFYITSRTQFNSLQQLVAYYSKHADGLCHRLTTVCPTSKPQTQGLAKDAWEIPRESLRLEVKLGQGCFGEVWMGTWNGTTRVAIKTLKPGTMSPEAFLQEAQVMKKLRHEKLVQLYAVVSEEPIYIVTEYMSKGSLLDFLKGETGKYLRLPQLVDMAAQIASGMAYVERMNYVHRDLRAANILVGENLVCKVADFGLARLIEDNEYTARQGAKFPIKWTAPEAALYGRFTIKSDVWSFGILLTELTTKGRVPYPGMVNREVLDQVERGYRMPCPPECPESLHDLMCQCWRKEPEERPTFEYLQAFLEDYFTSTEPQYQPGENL

[18] = target: T4, AKT2; test: Z'-LYTE in vitro kinase assay, AKT2; type: biochemical; conditions: preliminary screen, small panel of kinases
[19] = target: EGFR (Homo sapiens, UniProt P00533); test: Kinase profile screen at 5 μM, EGFR; type: biochemical; conditions: read-out: inhibition of EGFR
In short: as §1

[20] = target: PIM1 (Homo sapiens, UniProt P11309); test: Kinase profile screen at 5 μM, PIM1; type: biochemical; conditions: read-out: inhibition of PIM1
Chain of PIM1 (P11309 whole entry, species assumed): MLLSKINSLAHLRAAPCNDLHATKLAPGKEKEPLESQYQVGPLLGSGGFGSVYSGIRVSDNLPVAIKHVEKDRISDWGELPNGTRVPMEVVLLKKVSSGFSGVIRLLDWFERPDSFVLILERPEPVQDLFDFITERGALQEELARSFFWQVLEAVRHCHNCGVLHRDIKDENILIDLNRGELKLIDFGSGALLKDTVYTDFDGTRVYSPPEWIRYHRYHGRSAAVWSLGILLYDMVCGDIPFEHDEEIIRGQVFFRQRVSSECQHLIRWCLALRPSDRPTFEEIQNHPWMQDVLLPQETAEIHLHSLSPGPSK
In short: as §1

[21] = tested on: IKKβ; conditions: ref 22 (Kasinski et al.); cited from earlier work

inhibition of IKKβ [1]: moderate inhibition
inhibition of MEK1 [2]: moderate inhibition
inhibition of RAF1 [3]: moderate inhibition
inhibition at 5 µM [5]: ≥ 85%
inhibition at 5 µM [6]: ≤ 10%
number of kinases inhibited at ≤40% [7]: 28
number of kinases with 40-80% inhibition (modestly blocked) [7]: twelve
inhibition of AKT1 [8]: significantly increased blocking action
inhibition at 5 µM [9]: ≥ 85%
inhibition at 5 µM [10]: ≥ 85%
inhibition of IGFR [11]: no measurable inhibition
inhibition at 5 µM [12]: ≤ 10%
inhibition at 5 µM [13]: ≤ 10%
α (mixed-model parameter, global analysis of Michaelis-Menten graph) [14]: 31
inhibition at 5 µM [15]: ≤ 10%
inhibition at 5 µM [16]: ≥ 85%
inhibition of Src [17]: weak effect
inhibition of AKT2 [18]: significantly increased blocking action
inhibition at 5 µM [19]: ≤ 10%
inhibition at 5 µM [20]: ≤ 10%
SMILES: O=C1/C(=C/c2ccccn2)CNC/C1=C\c1ccccn1 [Compound 4, 3,5-Bis(2-pyridinylmethylidene)-4-piperidone]
kinase suppression by comparison with curcumin [4]: ≥ 10 fold

inhibition of IGFR [11]: no measurable inhibition
inhibition of Src [17]: weak effect
SMILES: O=C1/C(=C/c2ccccc2F)CNC/C1=C\c1ccccc1F [Compound 3, 3,5-bis(2-flurobenzylidene)piperidin-4-one]
mechanism of IKKβ blockade [21]: mixed mechanism

Source: paper PMC3927397 (Journal of medicinal chemistry, 2013)
